Activity calls are given as the source filed them. The rule behind the calls is not given here.
What was measured:
Type in all cases: cell-based
[1] = molecular target: T1, Protein cereblon/Baculoviral IAP repeat-containing protein 2 (Homo sapiens) (UniProt Q13490+Q96SW2); test: PROTAC activity at CRBN/IAP in human MM1.S cells assessed as induction of cIAP1 degradation pretreated for 1 hr with proteasome inhibitor, MG132 followed by incubation with drug for 3 hrs by western blot analysis
[2] = molecular target: T2, Protein cereblon/E3 ubiquitin-protein ligase XIAP (Homo sapiens) (UniProt P98170+Q96SW2); test: PROTAC activity at CRBN/IAP in human MM1.S cells assessed as induction of XIAP degradation at 0.1 uM by western blot analysis; conditions: time 3-96 hrs, TDE = time-dependent effect
T2 sequence (P98170 whole entry, looked up): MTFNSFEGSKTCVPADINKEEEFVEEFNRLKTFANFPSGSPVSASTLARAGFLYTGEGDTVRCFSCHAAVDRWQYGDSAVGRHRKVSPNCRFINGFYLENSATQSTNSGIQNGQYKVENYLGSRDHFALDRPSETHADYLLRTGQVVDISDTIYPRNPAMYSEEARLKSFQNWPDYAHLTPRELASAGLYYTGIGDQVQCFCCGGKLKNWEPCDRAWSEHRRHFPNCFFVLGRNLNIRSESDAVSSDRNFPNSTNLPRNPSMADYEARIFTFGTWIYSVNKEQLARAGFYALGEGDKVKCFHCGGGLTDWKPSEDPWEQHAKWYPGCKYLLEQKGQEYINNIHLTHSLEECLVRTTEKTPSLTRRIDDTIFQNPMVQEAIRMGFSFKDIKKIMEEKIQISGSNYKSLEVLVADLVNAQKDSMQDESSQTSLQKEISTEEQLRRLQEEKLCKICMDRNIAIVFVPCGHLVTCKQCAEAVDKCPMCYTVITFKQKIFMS
T2 sequence (Q96SW2 whole entry, looked up): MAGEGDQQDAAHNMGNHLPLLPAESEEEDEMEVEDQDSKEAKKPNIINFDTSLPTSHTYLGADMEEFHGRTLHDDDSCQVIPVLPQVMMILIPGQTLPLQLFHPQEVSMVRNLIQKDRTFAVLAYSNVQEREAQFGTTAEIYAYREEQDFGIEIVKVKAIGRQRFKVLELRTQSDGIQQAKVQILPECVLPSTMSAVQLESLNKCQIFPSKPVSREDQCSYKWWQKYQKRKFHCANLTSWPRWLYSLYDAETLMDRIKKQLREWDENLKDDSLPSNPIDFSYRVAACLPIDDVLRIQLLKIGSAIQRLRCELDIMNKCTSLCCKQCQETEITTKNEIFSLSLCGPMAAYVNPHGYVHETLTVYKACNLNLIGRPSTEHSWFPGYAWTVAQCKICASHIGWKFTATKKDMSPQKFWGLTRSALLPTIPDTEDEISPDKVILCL

[3] = molecular target: T2, Protein cereblon/E3 ubiquitin-protein ligase XIAP (Homo sapiens); test: PROTAC activity at CRBN/IAP in human MM1.S cells assessed as induction of XIAP degradation at 10 nM incubated for 16 hrs by western blot analysis
[4] = molecular target: T1, Protein cereblon/Baculoviral IAP repeat-containing protein 2 (Homo sapiens); test: PROTAC activity at CRBN/IAP in human MM1.S cells assessed as induction of cIAP1 degradation at 0.1 uM by western blot analysis; conditions: time 3-96 hrs, TDE = time-dependent effect
Method in brief: (§1)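 MM.1S cells treated 16 h at the stated concentration. Lysed, run on SDS-PAGE and transferred to PVDF. Probed with primary antibodies overnight at 4 °C, then HRP secondaries, with ECL detection. Band densitometry normalized to loading control and to DMSO-treated cells. Averages of at least three independent experiments.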

[5] = molecular target: T2, Protein cereblon/E3 ubiquitin-protein ligase XIAP (Homo sapiens); test: PROTAC activity at CRBN/IAP in human MM1.S cells assessed as induction of XIAP degradation at 0.1 uM incubated for 3 hrs by western blot analysis
Method in brief: (§2)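 MM.1S cells treated with 0.1 μM compound for 3 h. Western blotting of lysates on PVDF with HRP/ECL detection.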

[6] = molecular target: T3, Protein cereblon/Baculoviral IAP repeat-containing protein 3 (Homo sapiens) (UniProt Q13489+Q96SW2); test: PROTAC activity at CRBN/IAP in human MM1.S cells assessed as induction of cIAP2 degradation pretreated for 1 hr with proteasome inhibitor, MG132 followed by incubation with drug for 3 hrs by western blot analysis
T3 sequence (Q13489 whole entry, looked up): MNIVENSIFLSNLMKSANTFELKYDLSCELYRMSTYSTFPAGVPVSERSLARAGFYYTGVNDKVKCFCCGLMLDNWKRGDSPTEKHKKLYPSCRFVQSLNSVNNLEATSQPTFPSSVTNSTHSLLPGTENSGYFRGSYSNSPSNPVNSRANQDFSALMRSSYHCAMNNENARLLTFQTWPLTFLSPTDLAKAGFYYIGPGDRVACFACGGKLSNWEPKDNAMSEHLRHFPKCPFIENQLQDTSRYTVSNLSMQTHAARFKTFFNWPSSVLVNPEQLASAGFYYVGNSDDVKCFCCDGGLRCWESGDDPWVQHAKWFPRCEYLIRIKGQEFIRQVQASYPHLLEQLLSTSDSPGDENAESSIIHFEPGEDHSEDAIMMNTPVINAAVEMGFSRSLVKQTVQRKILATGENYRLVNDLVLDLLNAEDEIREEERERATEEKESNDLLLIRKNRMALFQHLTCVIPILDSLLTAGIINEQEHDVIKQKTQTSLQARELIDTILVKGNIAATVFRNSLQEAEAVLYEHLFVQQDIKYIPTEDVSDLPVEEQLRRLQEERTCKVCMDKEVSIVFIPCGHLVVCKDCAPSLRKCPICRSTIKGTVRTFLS
T3 sequence (Q96SW2 whole entry, looked up): as the sequence (Q96SW2 whole entry, looked up) above

[7] = molecular target: T1, Protein cereblon/Baculoviral IAP repeat-containing protein 2 (Homo sapiens); test: PROTAC activity at CRBN/IAP in human MM1.S cells assessed as induction of cIAP1 degradation at 100 nM incubated for 3 hrs by diaPASEF-based analysis
Method in brief: (§3)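 MM.1S cells exposed to DMSO or 0.1 μM compound for 3 h, then washed with PBS and snap-frozen. Lysed in 8 M urea/EPPS pH 8.5 buffer. 50 μg protein reduced, alkylated, precipitated, then digested with LysC and trypsin. Analysed by diaPASEF on timsTOF Pro2. Missing values imputed from a Gaussian distribution; log2 fold change versus DMSO with limma statistics.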

[8] = molecular target: T2, Protein cereblon/E3 ubiquitin-protein ligase XIAP (Homo sapiens); test: PROTAC activity at CRBN/IAP in human MM1.S cells assessed as induction of XIAP degradation incubated for 16 hrs by western blot analysis; conditions: dose 0.0001-1 µM; method in brief: as §1
[9] = molecular target: T3, Protein cereblon/Baculoviral IAP repeat-containing protein 3 (Homo sapiens); test: PROTAC activity at CRBN/IAP in human MM1.S cells assessed as induction of cIAP2 degradation pretreated for 1 hr with ubiquitin-activating inhibitor, MLN7243 followed by incubation with drug for 3 hrs by western blot analysis
[10] = molecular target: T1, Protein cereblon/Baculoviral IAP repeat-containing protein 2 (Homo sapiens); test: PROTAC activity at CRBN/IAP in human MM1.S cells assessed as induction of cIAP1 degradation pretreated for 1 hr with ubiquitin-activating inhibitor, MLN7243 followed by incubation with drug for 3 hrs by western blot analysis
[11] = molecular target: T1, Protein cereblon/Baculoviral IAP repeat-containing protein 2 (Homo sapiens); test: PROTAC activity at CRBN/IAP in human MM1.S cells assessed as induction of cIAP1 degradation at 0.1 uM incubated for 3 hrs by western blot analysis; method in brief: as §2
[12] = molecular target: T3, Protein cereblon/Baculoviral IAP repeat-containing protein 3 (Homo sapiens); test: PROTAC activity at CRBN/IAP in human MM1.S cells assessed as induction of cIAP2 degradation incubated for 16 hrs by western blot analysis; conditions: dose 0.0001-1 µM; method in brief: as §1
[13] = molecular target: T2, Protein cereblon/E3 ubiquitin-protein ligase XIAP (Homo sapiens); test: PROTAC activity at CRBN/IAP in human MM1.S cells assessed as induction of XIAP degradation pretreated for 1 hr with proteasome inhibitor, MG132 followed by incubation with drug for 3 hrs by western blot analysis
[14] = molecular target: T2, Protein cereblon/E3 ubiquitin-protein ligase XIAP (Homo sapiens); test: PROTAC activity at CRBN/IAP in human MM1.S cells assessed as induction of XIAP degradation at 0.1 uM incubated for 3 hrs by diaPASEF-based proteomics analysis; method in brief: as §3
[15] = molecular target: Protein cereblon/Zinc finger protein Aiolos (Homo sapiens) (UniProt Q96SW2+Q9UKT9); test: PROTAC activity at CRBN/IKZF3 in human MM1.S cells assessed as induction of IKZF3 degradation at 1 uM incubated for 16 hrs by western blot analysis; method in brief: as §1
Protein cereblon/Zinc finger protein Aiolos (Homo sapiens), sequence (Q96SW2 whole entry, looked up): as above
Protein cereblon/Zinc finger protein Aiolos (Homo sapiens), sequence (Q9UKT9 whole entry, looked up): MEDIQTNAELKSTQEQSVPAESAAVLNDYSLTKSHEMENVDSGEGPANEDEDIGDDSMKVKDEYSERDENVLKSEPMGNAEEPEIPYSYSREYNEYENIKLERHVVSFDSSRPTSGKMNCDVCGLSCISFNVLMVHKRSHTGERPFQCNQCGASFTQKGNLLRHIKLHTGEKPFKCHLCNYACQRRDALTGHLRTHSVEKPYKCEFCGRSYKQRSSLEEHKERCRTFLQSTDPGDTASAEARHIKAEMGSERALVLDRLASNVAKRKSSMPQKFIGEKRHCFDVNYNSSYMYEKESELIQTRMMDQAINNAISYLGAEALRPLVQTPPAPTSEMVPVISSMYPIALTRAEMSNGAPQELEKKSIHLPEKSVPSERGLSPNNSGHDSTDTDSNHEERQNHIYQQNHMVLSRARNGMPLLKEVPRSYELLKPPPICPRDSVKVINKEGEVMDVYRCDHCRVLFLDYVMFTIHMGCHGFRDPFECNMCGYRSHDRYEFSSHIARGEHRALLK

[16] = molecular target: T2, Protein cereblon/E3 ubiquitin-protein ligase XIAP (Homo sapiens); test: PROTAC activity at CRBN/IAP in human MM1.S cells assessed as induction of XIAP degradation pretreated for 1 hr with ubiquitin-activating inhibitor, MLN7243 followed by incubation with drug for 3 hrs by western blot analysis
[17] = molecular target: T1, Protein cereblon/Baculoviral IAP repeat-containing protein 2 (Homo sapiens); test: PROTAC activity at CRBN/IAP in human MM1.S cells assessed as induction of cIAP1 degradation incubated for 16 hrs by western blot analysis; conditions: dose 0.0001-1 µM; method in brief: as §1
[18] = molecular target: T3, Protein cereblon/Baculoviral IAP repeat-containing protein 3 (Homo sapiens); test: PROTAC activity at CRBN/IAP in human MM1.S cells assessed as induction of cIAP2 degradation at 0.1 uM incubated for 3 hrs by western blot analysis; method in brief: as §2
[19] = molecular target: T3, Protein cereblon/Baculoviral IAP repeat-containing protein 3 (Homo sapiens); test: PROTAC activity at CRBN/IAP in human MM1.S cells assessed as induction of cIAP2 degradation at 0.1 uM by western blot analysis; conditions: time 3-96 hrs, TDE = time-dependent effect; method in brief: as §1
[20] = molecular target: T1, Protein cereblon/Baculoviral IAP repeat-containing protein 2 (Homo sapiens); test: PROTAC activity at CRBN/IAP in human MM1.S cells assessed as induction of cIAP1 degradation at 10 nM incubated for 16 hrs by western blot analysis; method in brief: as §1

T1 sequence (Q13490 whole entry, looked up): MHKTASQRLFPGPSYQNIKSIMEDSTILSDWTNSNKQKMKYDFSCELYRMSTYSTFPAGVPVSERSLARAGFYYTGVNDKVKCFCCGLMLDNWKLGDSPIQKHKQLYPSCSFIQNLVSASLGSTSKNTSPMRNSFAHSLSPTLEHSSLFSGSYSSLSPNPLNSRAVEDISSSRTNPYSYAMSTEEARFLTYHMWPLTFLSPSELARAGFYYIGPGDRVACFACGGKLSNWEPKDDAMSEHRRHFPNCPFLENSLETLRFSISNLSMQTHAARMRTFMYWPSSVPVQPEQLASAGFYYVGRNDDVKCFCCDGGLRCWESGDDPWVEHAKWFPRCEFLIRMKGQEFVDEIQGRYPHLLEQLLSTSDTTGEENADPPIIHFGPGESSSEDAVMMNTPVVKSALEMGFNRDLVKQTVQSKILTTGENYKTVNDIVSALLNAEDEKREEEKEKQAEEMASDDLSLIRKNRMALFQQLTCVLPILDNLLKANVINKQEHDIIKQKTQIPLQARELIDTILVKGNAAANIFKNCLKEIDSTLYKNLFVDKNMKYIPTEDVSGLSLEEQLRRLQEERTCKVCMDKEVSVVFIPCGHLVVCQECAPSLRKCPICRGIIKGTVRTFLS
T1 sequence (Q96SW2 whole entry, looked up): as the sequence (Q96SW2 whole entry, looked up) above

Activity [1]: inactive | Activity [2]: Tde | Activity [3]: 100% | Activity [4]: Tde | Activity [5]: 100% | Activity [6]: inactive | Activity [7]: Active | Activity [8]: Dose-Dependent Effect | Activity [9]: inactive | Activity [10]: inactive | Activity [11]: 100% | Activity [12]: Dose-Dependent Effect | Activity [13]: inactive | Activity [14]: Active | Activity [15]: Active | Activity [16]: inactive | Activity [17]: Dose-Dependent Effect | Activity [18]: 100% | Activity [19]: Tde | Activity [20]: 100%
SMILES: CN[C@@H](C)C(=O)N[C@H](C(=O)N1C[C@@H](Oc2cccc(OCCOCCCCCCOCCCCCCNc3cccc4c3C(=O)N(C3CCC(=O)NC3=O)C4=O)c2)C[C@H]1C(=O)N[C@@H]1CCCc2ccccc21)C1CCCCC1 (stereo not given in full)

Source: ChEMBL document CHEMBL5338733, “Heterobifunctional Ligase Recruiters Enable pan-Degradation of Inhibitor of Apoptosis Proteins” (J Med Chem, 2023)
